In data set [1] the target is T1, Sphingosine 1-phosphate receptor 1 (Homo sapiens, UniProt P21453). In words: Antagonist activity at human S1P1 receptor expressed in CHO cells assessed as inhibition of SEW2871-induced [35S]GTPgamma binding. In kind it is functional, cell-based. A digest of the protocol:
(§1)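 Membranes from CHO cells stably expressing human S1P1. [35S]GTPγS binding with serial dilutions of S1P or SEW2871 added (1–10 µg protein per well), with or without 30 min antagonist preincubation. Binding was normalized to the percentage induced by maximal S1P. Ki derived from the agonist EC50 shift.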

Data set [2] has as its system Mus musculus. In words: Toxicity in ip dosed C57BL1/6J mouse assessed as induction of spontaneous pulmonary edema by Evan blue dye leakage assay. In kind it is organism-based. The following applies: in vivo.
In data set [3] the test system is Mus musculus. In words: Inhibition of SEW2871-induced lymphocyte egress in C57BL1/6J mouse assessed as blood lymphocyte sequestration at 10 to 20 mg/kg, ip. It counts as functional, organism-based. A digest of the protocol:
(§2)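 C57BL6 mice were given antagonist i.p. (10 mg/kg, or 3 mg/kg where stated) at the time of oral SEW2871 (up to 20 mg/kg) or vehicle. At 5 h, EDTA blood was taken for full blood counts and differential counts on a veterinary autoanalyzer calibrated for mouse. Blood lymphocyte data pooled n=12 per group; Student's t-test.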

Data set [4] is filed under the species Mus musculus. Nature of the data set: Inhibition of SEW2871-induced protection against VEGF-induced capillary leakage in Balb/cByJ mouse assessed as skin leakage of Evans blue dye from plasma into interstitial spaces by Miles assay. It counts as functional, organism-based. The following applies: Skin of body. A digest of the protocol:
(§3)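 Male Balb/cByJ mice (30 g) got i.p. vehicle (10 mM Na2CO3, 2% β-hydroxypropyl-cyclodextran) or antagonist 10 mg/kg, then oral SEW2871 20 mg/kg or vehicle. At 4.5 h, 0.5% Evans blue was given i.v. Intradermal murine VEGF165 (100 ng) or PBS/0.1% BSA was injected in triplicate. After 30 min, skin biopsies were extracted in formamide at 58 °C and read at 565 nm (VEGF minus BSA). ANOVA/Bonferroni.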

Data set [5] deals with Mus musculus. Nature of the data set: Inhibition of SEW2871-induced lymphocyte maturation in C57BL1/6J mouse assessed as medullary thymocyte phenotypic maturation at 10 to 20 mg/kg, ip. It counts as functional, organism-based. The method in brief:
(§4)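 Mice received oral SEW2871 (20 mg/kg) with or without i.p. antagonist (10 mg/kg). Thymi were removed at 5 h and CD69 on single-positive CD4+ thymocytes was measured by flow cytometry. n=3.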

The target in data set [6] is T1, Sphingosine 1-phosphate receptor 1. Nature of the data set: Antagonist activity at human S1P1 receptor expressed in CHO cells assessed as inhibition of S1P-induced [35S]GTPgamma binding. It counts as functional, cell-based. A digest of the protocol: as §1
Data set [7] in a line: Plasma clearance in cannulated rat at 1 mg/kg, iv by LC-MS method. It counts as ADME, organism-based. The arrangement: dose 1 mg/kg, route intravenous. The method in brief:
(§5)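 Cannulated rats (n=3) were given 1 mg/kg i.v. Plasma levels were followed by LC-MS to derive half-life, steady-state volume of distribution and plasma clearance.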

Data set [8] has as its target T1, Sphingosine 1-phosphate receptor 1. Nature of the data set: Antagonist activity at human S1P1 receptor expressed in CHO cells assessed as inhibition of SEW2871-induced Akt phosphorylation at 10 uM by Western blot. It counts as functional, cell-based. The method in brief: (§6)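 CHO cells stably expressing human S1P1 or S1P3 were grown to 50% confluence and serum-starved for 16 h. Cells were preincubated 1 h with antagonist at 10 µM, then stimulated 5 min with S1P or SEW2871 in serum-free medium with 0.1% fatty-acid-free BSA. Western blots of lysates gave phospho-ERK1/2 and phospho-Akt band intensities normalized to total ERK1/2 or Akt. n≥3.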

Data set [9] is filed under the species Mus musculus. Nature of the data set: Potentiation of VEGF-induced capillary leakage in Balb/cByJ mouse assessed as skin leakage of Evans blue dye from plasma into interstitial spaces Miles assay. It counts as functional, organism-based. The following applies: Skin of body. The method in brief:
as §3

Data set [10] addresses Sphingosine 1-phosphate receptor 3 (Homo sapiens) (UniProt Q99500). Nature of the data set: Antagonist activity at human S1P3 receptor expressed in CHO cells assessed as inhibition of S1P-induced [35S]GTPgamma binding at 10 uM. It counts as functional, cell-based. The method in brief: (§7)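 Membranes from CHO cells expressing human S1P2, S1P3 or S1P5. [35S]GTPγS binding with serial dilutions of S1P added to membranes (1–10 µg protein per well), with or without 30 min preincubation. Antagonist concentrations were as previously described.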

For data set [11] the target is unchanged. In words: Agonist activity at human S1P3 receptor expressed in CHO cells assessed as stimulation of [35S]GTPgamma binding at 10 uM. It counts as functional, cell-based. The method in brief: as §7
The target is the same in data set [12]. Nature of the data set: Antagonist activity at human S1P3 receptor expressed in CHO cells assessed as inhibition of S1P-induced Akt phosphorylation at 10 uM by Western blot. It counts as functional, cell-based. A digest of the protocol:
as §6
Background: Immunoblotting shows a protein as a band on a membrane.

Data set [13] concerns Mus musculus. Nature of the data set: Inhibition of SEW2871-induced medullary arrest of T cells in inguinal lymph nodes of BALB/c mouse at 10 mg/kg, iv by FITC-conjugated dextran staining based In vivo two-photon imaging method. To be noted: T-cell. The arrangement: dose 10 mg/kg. It counts as functional, organism-based. A digest of the protocol: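 Adoptively transferred CFSE-labelled CD4+ T cells in BALB/c mice. Mice were dosed orally with SEW2871 (10 mg/kg), and the inguinal lymph node was imaged by intravital two-photon microscopy 4–6 h later. Medullary sinus labelled with footpad rhodamine-dextran. Antagonist 10 mg/kg given i.v. during imaging; instantaneous T-cell velocities tracked in medulla and cortex.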

Data set [14] deals with Sphingosine 1-phosphate receptor 2 (Homo sapiens) (UniProt O95136). Nature of the data set: Antagonist activity at human S1P2 receptor expressed in CHO cells assessed as inhibition of S1P-induced [35S]GTPgamma binding at 10 uM. It counts as functional, cell-based. The method in brief: as §7
Sequence of Sphingosine 1-phosphate receptor 2 (Homo sapiens) (O95136 whole entry): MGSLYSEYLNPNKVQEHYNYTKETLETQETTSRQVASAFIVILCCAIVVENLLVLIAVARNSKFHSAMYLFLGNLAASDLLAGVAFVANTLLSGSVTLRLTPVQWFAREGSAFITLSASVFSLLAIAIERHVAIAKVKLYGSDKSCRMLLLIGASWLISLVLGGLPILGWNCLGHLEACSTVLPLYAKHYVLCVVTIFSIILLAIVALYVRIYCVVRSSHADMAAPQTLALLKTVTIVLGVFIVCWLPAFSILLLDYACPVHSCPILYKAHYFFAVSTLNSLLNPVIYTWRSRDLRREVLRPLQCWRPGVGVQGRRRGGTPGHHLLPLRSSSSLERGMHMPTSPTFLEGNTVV
Data set [15] relates to Mus musculus. In words: Toxicity in ip dosed C57BL1/6J mouse assessed as effect on lymphocyte number at 10 mg/kg, ip. It counts as organism-based. The arrangement: dose 10 mg/kg, route intraperitoneal. To be noted: in vivo. A digest of the protocol: as §2
Data set [16] addresses T1, Sphingosine 1-phosphate receptor 1. In words: Antagonist activity at human S1P1 receptor expressed in CHO cells assessed as inhibition of S1P-induced Akt phosphorylation at 10 uM by Western blot. It counts as functional, cell-based. The method in brief: as §6
Data set [17] has as its system Mus musculus. Nature of the data set: Inhibition of SEW2871-induced lymphopenia in C57BL1/6J mouse at 3 mg/kg, ip. It counts as functional, organism-based. The arrangement: dose 3 mg/kg. A digest of the protocol: as §2
Data set [18] has as its target T1, Sphingosine 1-phosphate receptor 1. In words: Antagonist activity at human S1P1 receptor expressed in CHO cells assessed as inhibition of SEW2871-induced ERK1/2 phosphorylation at 10 uM by Western blot. It counts as functional, cell-based. A digest of the protocol: as §6
The target is the same in data set [19]. Nature of the data set: Antagonist activity at human S1P1 receptor expressed in CHO cells assessed as inhibition of S1P-induced ERK1/2 phosphorylation at 10 uM by Western blot. In kind it is functional, cell-based. The method in brief:
as §6

Data set [20] in a line: Volume of distribution at steady state in cannulated rat at 1 mg/kg, iv by LC-MS method. It counts as ADME, organism-based. The arrangement: dose 1 mg/kg, route intravenous. The following applies: in vivo, read-out: Vdss. A digest of the protocol: as §5
Data set [21] is described as follows: Plasma concentration in mouse at 10 mg/kg, ip after 5 hrs. In kind it is ADME, organism-based. The arrangement: dose 10 mg/kg, route intraperitoneal. The method in brief:
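Plasma concentration measured by LC-MS in mice 5 h after i.p. injection of 10 mg/kg.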

Data set [22] deals with T1, Sphingosine 1-phosphate receptor 1. In words: Inhibition of GFP-tagged human S1P1 receptor internalization expressed in HEK293 cells at 10 uM by fluorimetric assay. In kind it is cell-based.
For data set [23], the system named is Mus musculus. In words: Inhibition of SEW2871-induced loss of CD69 expression in single positive CD4+ thymocytes in thymic medulla of C57BL1/6J mouse at 10 mg/kg, ip by FACS method. It counts as functional, organism-based. The arrangement: dose 10 mg/kg. The method in brief:
as §4
For orientation: A flow cytometer gives signals particle by particle.

Data set [24] deals with Mus musculus. Nature of the data set: Effect on CD69 expression in single positive CD4+ thymocytes in thymic medulla of C57BL1/6J mouse at 10 mg/kg, ip by FACS method. It counts as organism-based. The arrangement: dose 10 mg/kg, route intraperitoneal. To be noted: in vivo. A digest of the protocol:
as §4

Data set [25] can be described thus: Half life in cannulated rat at 1 mg/kg, iv by LC-MS method. The arrangement: dose 1 mg/kg, route intravenous. The following applies: in vivo. It counts as ADME, organism-based. A digest of the protocol:
as §5

For data set [26], the target named is Sphingosine 1-phosphate receptor 2 (Homo sapiens) (UniProt O95136). Nature of the data set: Agonist activity at human S1P2 receptor expressed in CHO cells assessed as stimulation of [35S]GTPgamma binding at 10 uM. It counts as functional, cell-based. The method in brief: as §7
Data set [27] concerns the target Sphingosine 1-phosphate receptor 5 (Homo sapiens) (UniProt Q9H228). Nature of the data set: Agonist activity at human S1P5 receptor expressed in CHO cells assessed as stimulation of [35S]GTPgamma binding at 10 uM. It counts as functional, cell-based. A digest of the protocol:
as §7

The target is the same in data set [28]. In words: Antagonist activity at human S1P5 receptor expressed in CHO cells assessed as inhibition of S1P-induced [35S]GTPgamma binding at 10 uM. It counts as functional, cell-based. A digest of the protocol: as §7
Data set [29] has as its target Sphingosine 1-phosphate receptor 3 (Homo sapiens) (UniProt Q99500). In words: Antagonist activity at human S1P3 receptor expressed in CHO cells assessed as inhibition of S1P-induced ERK1/2 phosphorylation at 10 uM by Western blot. In kind it is functional, cell-based. A digest of the protocol:
as §6

Data set [30] deals with Mus musculus. Nature of the data set: Toxicity in ip dosed C57BL1/6J mouse assessed as effect on percentage of lymphocyte within total WBCs counts in peripheral blood at 10 mg/kg, ip. It counts as organism-based. To be noted: in vivo. The arrangement: dose 10 mg/kg, route intraperitoneal. The method in brief: as §2

Activity calls are given as the source filed them. The calls are words filed in the database; no cut-off is given here. Where only a bound is given, the exact number is not on record here.

Sequence of Sphingosine 1-phosphate receptor 3 (Homo sapiens) (Q99500 whole entry): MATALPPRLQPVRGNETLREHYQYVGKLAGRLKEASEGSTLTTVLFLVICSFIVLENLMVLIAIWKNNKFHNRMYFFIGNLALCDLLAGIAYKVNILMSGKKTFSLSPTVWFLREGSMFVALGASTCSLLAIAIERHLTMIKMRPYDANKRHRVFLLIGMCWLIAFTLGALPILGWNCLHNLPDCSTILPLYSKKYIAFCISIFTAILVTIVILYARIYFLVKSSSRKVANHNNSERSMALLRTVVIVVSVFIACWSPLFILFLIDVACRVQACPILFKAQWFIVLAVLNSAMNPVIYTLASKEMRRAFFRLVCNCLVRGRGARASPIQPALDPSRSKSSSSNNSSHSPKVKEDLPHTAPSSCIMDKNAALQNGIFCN
T1 sequence (P21453 whole entry): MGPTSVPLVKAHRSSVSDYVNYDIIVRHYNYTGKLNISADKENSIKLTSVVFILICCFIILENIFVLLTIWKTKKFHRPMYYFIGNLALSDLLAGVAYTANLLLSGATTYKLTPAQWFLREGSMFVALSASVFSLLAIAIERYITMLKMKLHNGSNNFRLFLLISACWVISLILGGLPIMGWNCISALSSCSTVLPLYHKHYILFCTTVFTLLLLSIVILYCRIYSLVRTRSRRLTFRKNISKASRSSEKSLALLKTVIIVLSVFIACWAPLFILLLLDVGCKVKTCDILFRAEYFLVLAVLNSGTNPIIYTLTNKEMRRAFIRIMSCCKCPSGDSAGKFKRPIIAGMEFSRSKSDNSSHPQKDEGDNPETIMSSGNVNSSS
Sequence of Sphingosine 1-phosphate receptor 5 (Homo sapiens) (Q9H228 whole entry): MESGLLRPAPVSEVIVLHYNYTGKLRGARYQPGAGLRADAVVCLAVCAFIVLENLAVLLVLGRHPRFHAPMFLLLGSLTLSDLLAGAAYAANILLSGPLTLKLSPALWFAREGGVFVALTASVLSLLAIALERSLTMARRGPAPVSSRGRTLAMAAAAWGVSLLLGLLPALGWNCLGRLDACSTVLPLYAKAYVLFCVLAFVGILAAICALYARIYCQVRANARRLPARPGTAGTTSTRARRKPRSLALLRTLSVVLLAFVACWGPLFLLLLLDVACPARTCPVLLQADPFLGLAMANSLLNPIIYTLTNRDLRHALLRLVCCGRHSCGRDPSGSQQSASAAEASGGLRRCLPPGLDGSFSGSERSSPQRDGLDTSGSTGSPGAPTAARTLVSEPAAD

Broadly, the Ki is a measure of affinity in units of concentration, obtained from inhibition or displacement. As usually defined, the inhibition is the change of the read-out against control, counted positive when it falls. In the case of `CCCCCCc1cccc(NC(=O)[C@@H](N)CCP(=O)(O)O)c1`, the Ki in [1] turned out to be 2.84 µM; in data set [6], 4.63 µM. Also, the Activity entry in [2] is “Non-toxic”. Also, the inhibition entry in data set [3], in data set [4] and in [5] was “inactive” in each case.

What is called clearance is a measure of how efficiently the substance is removed, as volume per time. The low end stands for a low capacity for elimination, the high end for a high capacity for elimination. One may read the half-life as the time in which the quantity being followed falls by half. High values mean slow loss, low ones fast loss. Consider `CCCCCCc1cccc(NC(=O)[C@H](N)CCP(=O)(O)O)c1`, for which the clearance in data set [7] came to 0.278 L/h/kg. Further, the results for the Ki in [1] and in data set [6] were 0.018 µM and 0.077 µM, respectively. Besides, the inhibition result in [8], in [13], in data set [17], in [3], in data set [18] and in data set [4] was “Active” each time. In addition, the inhibition result in [5], in data set [22] and in data set [23] was “Active” throughout. The result in data set [9] was Active. Besides, the Activity entry in data set [2] is recorded as “Dose-dependent effect”; in [15], “Non-toxic”; in data set [24], “Non-toxic”; in [30] it was “Non-toxic”. The inhibition result in data set [10], in [12], in [14], in data set [28] and in data set [29] was “inactive” each time. Moreover, the result in [11], in [26] and in data set [27] was inactive. In addition, the inhibition in [16] and in data set [19] was greater than 70% each time. Also, in data set [20], the Vd turned out to be 0.46 L/kg. In addition, the concentration at 5 h in data set [21] came to 0.268 µM. Further, in data set [25], the half-life is 1.22 h.

Source of the values: ChEMBL document CHEMBL1221186, “Enhancement of capillary leakage and restoration of lymphocyte egress by a chiral S1P1 antagonist in vivo” (Nat Chem Biol, 2006).
